Efflux pump mplx: inhibitors of Candida efflux pumps in yeast, primary screen, S. cerevisiae, Nile Red, multiplex | S. cerevisiae Candida pump triplex | inhibition, % at 10 µM | hit rate 0.44% among 330,000;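 active = plate passing quality check with inhibition over a set limit, or well fluorescence over plate mean plus 4 SD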;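 also: Nile Red retained in pooled yeast measured as flow cytometry median fluorescence; higher means more Nile Red kept so more efflux inhibition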
ASAP1 inh: inhibitors of human ASAP1 ArfGAP activity, primary screen, biochemical, fluorescence polarization; Arf-GAP with SH3 domain, ANK repeat and PH domain-containing protein 1 (Homo sapiens), …; ASAP1-stimulated ARF1 GTP hydrolysis, GDP FP detection; inhibition, % at 16.5 µM; hit rate 0.19% among 360,000; AID 624377, 2012; in the data active = inhibition above about 25%
Target sequence (Q9ULH1 325-724 limits assumed): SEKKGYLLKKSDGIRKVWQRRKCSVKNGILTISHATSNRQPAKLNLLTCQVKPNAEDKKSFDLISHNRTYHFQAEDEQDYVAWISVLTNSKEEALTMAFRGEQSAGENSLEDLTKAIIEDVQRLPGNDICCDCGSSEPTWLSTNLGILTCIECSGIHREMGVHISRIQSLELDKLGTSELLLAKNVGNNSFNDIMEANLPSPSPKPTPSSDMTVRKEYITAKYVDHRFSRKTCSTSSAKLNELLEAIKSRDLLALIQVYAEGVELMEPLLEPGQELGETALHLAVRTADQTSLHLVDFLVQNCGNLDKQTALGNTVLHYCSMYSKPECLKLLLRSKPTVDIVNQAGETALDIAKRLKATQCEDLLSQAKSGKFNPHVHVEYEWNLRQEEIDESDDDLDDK
ARFGAP1 inhibitor: inhibitors of rat ARFGAP1 GAP activity, primary screen, biochemical, fluorescence polarization, GDP tracer | AID 651572, 2012 | hit rate 0.26% among 360,000 | ADP-ribosylation factor GTPase-activating protein 1 (Rattus norvegicus), Q62848 | inhibition, % at 16.5 µM | Arfgap1-stimulated ARF1 GTP hydrolysis, GDP FP detection;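 active = inhibition above a per-plate limit, mean inhibition of low control wells plus 3 SD, cut at about 25% in these data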
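Material: rat Arfgap1 catalytic domain, aa 1-136; also added: human ARF1(Δ1-17)-GTP substrate; compound dosing: one concentration, 16.5 µM, DMSO 1.26%; incubation: GTP hydrolysis reaction 2 h at 25 °C; measured by: Tracer-displacement fluorescence polarization with EDTA stop, 620/688 nm; evaluation: % inhibition from polarization; repeats: one replicate per compound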
FGF22 binding: binders of human FGF22 protein, primary screen, FGF22 synaptogenesis inhibitor project, biophysical, thermal shift, single point; activity (Tm shift, normalised), % at 9.99 µM; recombinant FGF22 thermal shift, SYPRO orange fluorescence; percent of sucrose octasulfate shift, DMSO zero; hit rate 1.5% among 340,000;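 active = mean Tm shift, scaled 0 neutral to 100 positive control, at about 1.3% or above, every replicate too, limit read from the data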
Rtt109 HAT inh: inhibitors of C. albicans Rtt109/Vps75 HAT, primary screen, biochemical, ThioGlo CoA-SH fluorescence, plate reader. Histone acetyltransferase RTT109 (Candida albicans (strain SC5314 / ATCC MYA-2876)), …. AID 540336, 2011. hit rate 0.16% among 330,000. inhibition, % at 34.9 µM. purified Rtt109/Vps75, 4 h;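 active = inhibition of at least 50% in every replicate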
Large screens that a line does not name were inactive. Hits are enriched below; roughly 1.9% of the tested compounds scored in any of these assays.

O=C(Cc1ccc(-n2c(=O)c3sccc3n(CC(=O)Nc3ccccc3)c2=O)cc1)NCc1ccco1	none
Cc1ccc(NC(=O)c2cc(N3C(=O)C=CC3=O)ccc2N2CCOCC2)cc1	Rtt109 HAT inh active (no result: Efflux pump mplx)
COc1cccc(OCC(=O)Nc2cc(Cl)ccc2Oc2ccccc2)c1	none
COC(=O)c1cc(NC(C)=O)ccc1N1CCOCC1	FGF22 binding 43.0
Oc1ccc(NC(=S)Nc2ccc(F)cc2)cc1	none
NC(=O)C1CCN(C(=O)c2ccc3c(=O)n(Cc4ccco4)c(SCC(=O)c4ccc(F)cc4)nc3c2)CC1	none (no result: ASAP1 inh, ARFGAP1 inhibitor, FGF22 binding, Rtt109 HAT inh)
CCCn1c(N)c(N(CCOC)C(=O)/C=C/c2ccc(C(=O)OC)cc2)c(=O)[nH]c1=O	FGF22 binding 43
CCOC(=O)C1(CCCc2ccccc2)CCN(Cc2nccn2CC)CC1	FGF22 binding 43 (no result: Rtt109 HAT inh)
CCCNC(=O)Cn1sc2nc(C)cc(C)c2c1=O	Rtt109 HAT inh 112.6
C=CCNc1nc(Cl)nc(Nc2ccc([N+](=O)[O-])cc2)n1	FGF22 binding 44
CCC(Sc1nc(-c2cccc(OC)c2)c(C#N)c(=O)[nH]1)C(=O)Nc1nnc(C(C)C)s1 (configuration not stated)	FGF22 binding 2.1
Cc1nc(-c2cccc(NC(=O)c3cccs3)c2)cs1	none (no result: FGF22 binding)
COC(=O)c1ccc(CO/N=C/c2ccc(OC)cc2)o1	FGF22 binding 43.8
NC(=O)c1sc(=S)n(-c2ccc(Br)cc2)c1N	none
O=C(Nc1ccc(Oc2cccnc2)cc1)C1CCN(Cc2ccc(F)cc2)CC1	none
CN(C)C(CNC(=O)Cc1cccc(C(F)(F)F)c1)c1ccco1 (configuration not stated)	none
CCOc1ccc(NC(=O)CN(C)C(=O)CCN2C(=O)C3CC=CCC3C2=O)cc1OCC (configuration not stated)	none
CC(=O)Nc1ccc(NC(=O)CSc2nnc(NC(=O)c3ccccc3F)s2)cc1	FGF22 binding 1.9 (no result: Efflux pump mplx, Rtt109 HAT inh)
CO[C@H]1CN(C)C(=O)c2cc(NC(=O)c3nc4ccccc4s3)ccc2OC[C@H](C)NC[C@@H]1C	none (no result: Efflux pump mplx, ASAP1 inh, ARFGAP1 inhibitor, Rtt109 HAT inh)
CC(=O)c1c(C)[nH]c(C(=O)COC(=O)COc2ccccc2)c1C	none
O=C(NCCCN1CCOCC1)c1ccc(Br)cc1	none (no result: FGF22 binding)
COc1ccc(N(C)S(=O)(=O)c2cccc(C(=O)OCC(=O)NCc3ccccc3OC)c2)cc1	none
CCC1(C)Cc2ccccc2-c2nc(NCCCO)n(C)c(=O)c21 (configuration not stated)	none
O=C(Nc1ccc(Oc2cccnc2)cc1)C1CCN(Cc2cc(Cl)ccc2O)CC1	Rtt109 HAT inh 59
N/C(Cn1cncn1)=N\NC(=O)C(=O)Nc1cccc(C(F)(F)F)c1	FGF22 binding 43
COCCN(C(=O)CSc1nnc(-c2ccccc2F)n1C)c1c(N)n(Cc2ccccc2)c(=O)[nH]c1=O	FGF22 binding 43.2
O=C(CCl)Nc1cccc(Oc2cnccn2)c1	none
Cc1ccc2[nH]c(CN3CCC(CO)(CC4CCCCO4)CC3)c(C)c2c1 (configuration not stated)	FGF22 binding 43
O=c1ccn([C@@H]2O[C@H](CNCc3ccc(-c4cc(C(F)(F)F)ccc4Cl)o3)[C@@H](O)[C@H]2O)c(=O)[nH]1	none (no result: Efflux pump mplx)
Cc1ccc(OCC(=O)Nc2sc3c(c2C#N)CC(C)(C)NC3(C)C)cc1	FGF22 binding 43
CCN(CC)c1ncnc2c1cnn2Cc1ccc(Cl)cc1	FGF22 binding 43
COc1ccc(C2/C=C\CN(C(=O)c3ccccc3)[C@H](Cc3ccccc3)C(=O)N2Cc2ccc(F)cc2)cc1 (some centres not stated)	FGF22 binding 44
O=C1CN(C(=O)/C=C/c2ccco2)c2ccccc2N1	FGF22 binding 44.2
Cc1cc(-c2nnc(SCC(=O)c3ccc(F)cc3)o2)no1	FGF22 binding 43.8
CC(=O)Oc1ccccc1C(=O)Nc1ccccc1C(=O)N1CCCCC1	none
O=C(Cn1c(=O)ccn(Cc2ccccc2)c1=O)Nc1cccc(S(=O)(=O)N2CCOCC2)c1	none (no result: Efflux pump mplx)

Bioassay records (PubChem)
